In the library only some 7.2% were active in any assay of this set; here they are far more common.
PostGolgi yeast – growth inhibition of a yeast mutant, post-Golgi transport screen; AID 739; actives 0.9% (n = 98,000); post-Golgi transport phenotypic cell assay; inhibition, % at 10 µM;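 also: yeast cells grown in 1536-well plates; yeast grown about 18 h at 30C before absorbance read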
Ecoli tolC – E. coli tolC mutant growth inhibition; E. coli BW25113 tolC mutant growth, OD615; growth inhibition, % at 10 µM (by protocol); actives 2.2% (n = 65,000); AID 573;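 active = growth inhibition at or above a cutoff equal to the mean over every tested compound plus 3 SD, cut at about 60% in these data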;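 also: growth measured after 20 h incubation at 37 °C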
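Test system: tolC-deleted E. coli BW25113 | Medium: LB with kanamycin 50 µg/mL | Compound dosing: Single concentration, 10 µM final per compound | Schedule: 37 °C, 20 h exposure | Measured by: OD at 615 nm | Evaluation: Percent growth inhibition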
PLAP act – activators of human placental alkaline phosphatase; P05187; purified PLAP enzyme, luminescent substrate read-out; active compounds read high; actives 1.2% (n = 96,000); activation fold at 20 µM; AID 696; in the data active = activation fold above about 2
Target sequence (P05187 whole entry, looked up): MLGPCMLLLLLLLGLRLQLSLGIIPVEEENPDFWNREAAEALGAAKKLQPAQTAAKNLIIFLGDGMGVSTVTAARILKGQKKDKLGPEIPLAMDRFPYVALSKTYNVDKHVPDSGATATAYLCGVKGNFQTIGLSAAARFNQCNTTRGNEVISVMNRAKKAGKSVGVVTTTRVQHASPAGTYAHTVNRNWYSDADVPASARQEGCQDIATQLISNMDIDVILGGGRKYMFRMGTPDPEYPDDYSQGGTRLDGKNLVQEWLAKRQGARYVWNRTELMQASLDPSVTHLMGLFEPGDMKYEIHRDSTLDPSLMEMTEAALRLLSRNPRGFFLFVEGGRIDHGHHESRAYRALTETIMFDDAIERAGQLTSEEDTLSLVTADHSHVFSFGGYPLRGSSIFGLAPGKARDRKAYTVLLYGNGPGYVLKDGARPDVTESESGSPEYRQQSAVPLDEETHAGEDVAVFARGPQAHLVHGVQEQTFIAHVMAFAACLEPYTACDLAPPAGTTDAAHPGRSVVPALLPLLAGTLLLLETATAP
Ecoli WT expand – blocks growth of wild type E. coli BW25113; growth inhibition, % at 100 µM; OD600 absorbance; actives 0.15% (n = 98,000);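 active = growth inhibition above about 50% at one test dose, limit read from the data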;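 also: growth measured after 20 h incubation at 37 °C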
PostGolgi ctrl – growth of the yeast control strain, post-Golgi counter-screen; efflux-deficient yeast background strain, growth absorbance A615, 16 h; inhibition, % at 10 µM; actives 5% (n = 98,000)
* hit, by the source's call; . = not tested or not shown. Rule as the data show it, unless noted: active = inhibition above about 30%; inactive = the rest.

SMILES | PostGolgi yeast | Ecoli tolC | PLAP act | Ecoli WT expand | PostGolgi ctrl
Cc1c(NC(=O)CSc2nc3ccc(Cl)cc3[nH]2)c(=O)n(-c2ccccc2)n1C | -3 | . | 2* | 1 | 5
Cc1ccc(O)c(-c2cc(C(=O)NCc3ccncc3)[nH]n2)c1 | 6 | -11 | 2.9* | 5 | -2
CC1CCCCN1C(=O)CSc1nnc(-c2ccc(Cl)s2)o1 (stereo not drawn) | 0 | 14 | 1.2 | -4 | 7
O=C(NC1(C(F)(F)F)NC(=O)N(CC2CCCCC2)C1=O)c1ccco1 (stereo not drawn) | 23 | 9 | 0.8 | 8 | 7
O=C(NCCNC(=O)c1cccs1)c1ccco1 | -7 | -18 | 0.8 | 3 | 7
CC1CCc2c(sc(NC(=O)c3ccc(Cn4cc([N+](=O)[O-])cn4)o3)c2C#N)C1 (stereo not drawn) | -6 | . | 1.1 | -3 | 38*
Nc1c(C(=O)c2ccccc2)sc2snc(SCC(=O)c3ccccc3)c12 | 0 | . | 1 | -14 | 9
COc1cc2oc3ccccc3c2cc1N(CC(=O)N1CCCCC1)S(=O)(=O)c1ccc(C)cc1 | -3 | . | 1.1 | -11 | 43*
CCC(C)N1C(=O)c2ccccc2C1C(=O)NC1CCCCCC1 (stereo not drawn) | -7 | 1 | 1 | -10 | 31*
O=C(NC1CCCCC1)N1CCSC1=Nc1ccccc1 | 5 | 3 | 1.4 | 5 | 50*
O=C(c1ccco1)N1CCN(C(=O)c2cc(-c3ccccc3)nc3ccccc23)CC1 | -3 | . | 1.3 | 4 | 31*
COc1cccc(C(C(=O)NC2CCCCC2)N(C(=O)Cc2cccs2)c2ccc(-n3cnnn3)c(OC)c2)c1 (stereo not drawn) | -10 | . | 1.3 | -11 | 10
CCOc1ccc(N2C(=O)Nc3ccccc3C2(O)C(=O)NCc2ccc3c(c2)OCO3)cc1 (stereo not drawn) | 12 | . | 0.8 | -10 | 8
CC12CC3CC(C)(C1)CC(C(=O)NC1=NCCS1)(C3)C2 | -2 | . | 1 | 2 | 38*
COc1ccc2[nH]c(C(=O)O)c(NS(=O)(=O)c3ccc(Cl)s3)c2c1 | 7 | 15 | 2.2* | -7 | 4
COc1ccc(C/C(N)=N/OC(=O)C(c2ccccc2)c2ccccc2)cc1OC | 0 | . | 1 | -6 | 24
O=C(Nc1ccccc1-c1ccccc1)c1ccc(Br)o1 | -2 | . | 0.8 | -7 | 35*
N#Cc1cccc(NC(=O)NCCc2c[nH]c3ccccc23)c1 | . | 46 | . | . | .
CCCCCC(=O)N/N=C(\C)c1ccccn1 | -9 | . | 2.4* | 21 | 8
O=C(c1cc(Br)c(Br)s1)N1CCN(C/C=C/c2ccccc2)CC1 | 8 | . | 1.5 | -24 | 46*
N/C(Cc1ccc([N+](=O)[O-])cc1)=N\OC(=O)c1ccc2ccccc2c1 | 13 | . | 1.1 | 1 | 72*
CC(C)CCN(C)C1CCN(C(=O)Nc2c(F)cccc2F)CC1 | -4 | -3 | 1.1 | 4 | 10
O=C(c1cc2c(s1)-c1ccccc1OC2)N1CCCC1 | -1 | 11 | 0.8 | -5 | 25
Oc1ccc(-c2nccc(-c3cccs3)n2)cc1 | -2 | . | 0.9 | -2 | 15
Cn1c(=O)c2c(nc(N3CCCCC3)n2CCSc2nc3ccccc3s2)n(C)c1=O | 5 | 21 | 1.3 | 2 | 10
SMILES | PostGolgi yeast | Ecoli tolC | PLAP act | Ecoli WT expand | PostGolgi ctrl
COc1ccc(OC)c(C(c2nnnn2Cc2ccccc2)N2CCN(C)CC2)c1 (stereo not drawn) | 6 | -15 | 1.4 | -5 | 36*
CCOc1cc(CNc2ccc3cn[nH]c3c2)ccc1OC | -1 | . | 1.4 | 5 | 0
O=C(C1CCN(Cc2ccccc2)CC1)N1CCCC1 | -9 | -10 | . | -15 | 5
COc1ccc(Cc2nc(C(=O)NCc3ccccc3OC)cs2)cc1 | 1 | . | 1.1 | -13 | 35*
CC1CCCC(NC(=O)Nc2cccs2)C1C (stereo not drawn) | 8 | . | 0.9 | -5 | 10
CC(=O)Nc1ccc(NC(=O)c2cccc(C(=O)OC(C)C)n2)cc1 | -1 | 0 | 1.1 | 5 | 21
CC1CCCN(C(=O)CSCC(=O)Nc2nc(-c3cccs3)cs2)C1 (stereo not drawn) | -5 | 33 | 0.9 | 3 | 64*
COC(=O)c1sc2ccccc2c1-n1cccc1C(=O)C(=O)Nc1ccc(Cl)cc1 | 27 | . | 0.9 | 1 | 0
Cc1ccc(-c2nc3cc(NC(=O)C(C)C)ccc3o2)cc1C | -8 | -5 | . | -21 | 18
